Source: ChEMBL document CHEMBL3046420, “A new antifungal and cytotoxic C-methylated flavone glycoside from Picea neoveitchii” (2012)

What was measured:
Assay type in all cases: functional
Pyricularia grisea = assay: Antifungal activity against Magnaporthe grisea assessed as mycelial growth inhibition at 100 ug/disk after 2 to 4 days by disk diffusion method relative to control; conditions: for zone of inhibition at 100 µg/disc: read-out: DIZ; for inhibition of growth at 100 µg/disc: read-out: GI
Outline: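 Modified disc diffusion on PDA in 90 mm plates. Each 5 mm filter disc was loaded with 10 µL of a 10 mg/mL MeOH solution, air-dried and placed at the plate centre. Four 5 mm fungal plugs were set 20 mm from the disc. MeOH discs served as blank and carbendazim as positive control. Plates were incubated at 29 °C for 2–4 days. Inhibition zone (mm) was expressed as % of the carbendazim zone. Triplicate.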

[1] = Cytotoxicity against Spodoptera litura cells assessed as growth inhibition at 20 mg/L after 24 hr by MTT assay relative to control; conditions: read-out: GI
Outline: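 SL cells were grown in Grace's insect medium with 9% newborn calf serum at 27.5 °C and used in log phase. Cells were seeded in 96-well plates for 24 h, then exposed for 24 h to compound (DMSO stock diluted in medium); controls got 0.5% DMSO. MTT (0.5 mg/mL) was added for 4 h, formazan dissolved in DMSO, and A570 read. Three separate experiments.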

Athelia rolfsii = assay: Antifungal activity against Athelia rolfsii assessed as mycelial growth inhibition at 100 ug/disk after 2 to 4 days by disk diffusion method relative to control; conditions: Agroathelia rolfsii; for zone of inhibition at 100 µg/disc: read-out: DIZ; for inhibition of growth at 100 µg/disc: read-out: GI
Outline: (§1)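 Disc diffusion on PDA in 90 mm Petri plates. Sterile 5 mm filter paper discs were loaded with 10 µL of a 10 mg/mL MeOH solution, air-dried and set at the plate centre. Four 5 mm fungal plugs were placed inverted 20 mm from the disc. Plates were incubated at 29 °C for 2–4 days, until growth in the MeOH blank reached the centre. The inhibitory zone was measured in mm and expressed as % of the carbendazim zone. Triplicate.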

Alternaria mali = assay: Antifungal activity against Alternaria mali assessed as mycelial growth inhibition at 100 ug/disk after 2 to 4 days by disk diffusion method relative to control; conditions: for zone of inhibition at 100 µg/disc: read-out: DIZ; for inhibition of growth at 100 µg/disc: read-out: GI; outline: as §1
Thielaviopsis paradoxa = assay: Antifungal activity against Ceratocystis paradoxa assessed as mycelial growth inhibition at 100 ug/disc after 2 to 4 days by disk diffusion method relative to control; conditions: for zone of inhibition at 100 µg/disc: read-out: DIZ; for inhibition of growth at 100 µg/disc: read-out: GI; outline: as §1

Row | Compound | zone of inhibition at 100 µg/disc (Pyricularia grisea) [mm] | inhibition of growth at 100 µg/disc (Pyricularia grisea) [%] | inhibition of growth at 20 µg/mL [1] [%] | zone of inhibition at 100 µg/disc (Athelia rolfsii) [mm] | inhibition of growth at 100 µg/disc (Athelia rolfsii) [%] | zone of inhibition at 100 µg/disc (Alternaria mali) [mm] | inhibition of growth at 100 µg/disc (Alternaria mali) [%] | zone of inhibition at 100 µg/disc (Thielaviopsis paradoxa) [mm] | inhibition of growth at 100 µg/disc (Thielaviopsis paradoxa) [%]
1 | O=C(/C=C/c1ccc(O)cc1)OC[C@H]1O[C@@H](Oc2c(-c3ccc(O)cc3)oc3cc(O)cc(O)c3c2=O)[C@H](O)[C@@H](O)[C@@H]1O [TILIROSIDE] | 0 | 0 | 65 | 2.6 | 22.4 | 5.5 | 55.6 | 7.1 | 27.6
2 | COc1c(-c2ccc(O[C@@H]3O[C@H](CO)[C@@H](O)[C@H](O)[C@H]3O)cc2)oc2c(O[C@@H]3O[C@H](CO)[C@@H](O)[C@H](O)[C@H]3O)c(O)c(C)c(O)c2c1=O | 5.7 | 30.6 | 64.4 | 4.8 | 41.4 | 4.3 | 43.4 | 0 | 0
3 | O=c1c(O[C@@H]2O[C@H](CO)[C@@H](O)[C@H](O)[C@H]2O)c(-c2ccc(O[C@@H]3O[C@H](CO)[C@@H](O)[C@H](O)[C@H]3O)cc2)oc2cc(O)cc(O)c12 | 0 | 0 | 23.1 | 3.7 | 31.9 | 2.4 | 24.2 | 0 | 0
4 | COc1cc([C@H]2Oc3c(O)cc(CCCO)cc3[C@@H]2CO)ccc1O[C@@H]1O[C@@H](C)[C@H](O)[C@@H](O)[C@H]1O [MASSONIANOSIDE B] | 7 | 37.6 | 17.9 | 0 | 0 | 8.8 | 88.9 | 5.6 | 21.8
5 | O=c1ccc2ccc(O[C@@H]3O[C@H](CO)[C@@H](O)[C@H](O)[C@H]3O)cc2o1 [SKIMMIN] | 0 | 0 | 15.3 | 2.8 | 24.1 | 0 | 0 | 1.5 | 5.8
6 | COc1cc(CCCO)ccc1O[C@@H]1O[C@H](CO)[C@@H](O)[C@H](O)[C@H]1O [DIHYDROCONIFERIN] | 8.6 | 46.2 | 4 | 0 | 0 | 3.1 | 31.3 | 0 | 0
7 | O=c1cc(-c2ccc(O)cc2)oc2cc(O[C@@H]3O[C@H](CO)[C@@H](O)[C@H](O)[C@H]3O)cc(O)c12 [APIGETRIN] | 3.3 | 17.7 | 7.8 | 4.8 | 41.4 | 5.8 | 58.6 | 0 | 0
8 | C=C(C)[C@H]1Cc2c(ccc3c2O[C@@H]2COc4cc(OC)c(OC)cc4[C@@H]2C3=O)O1 [ROTENONE] | – | – | 74.4 | – | – | – | – | – | –
9 | COc1c(-c2ccc(O)cc2)oc2c(O[C@@H]3O[C@H](CO)[C@@H](O)[C@H](O)[C@H]3O)c(O)c(C)c(O)c2c1=O | 7.6 | 40.9 | 62.5 | 9.4 | 81 | 7.2 | 72.7 | 6.2 | 24.1
10 | COC(=O)Nc1nc2ccccc2[nH]1 [CARBENDAZIM] | 18.6 | 100 | – | 11.6 | 100 | 9.9 | 100 | 25.7 | 100
11 | C[C@@H]1O[C@@H](OC[C@H]2O[C@@H](OC(=O)/C=C/c3ccccc3)[C@H](O)[C@@H](O)[C@@H]2O)[C@H](O)[C@H](O)[C@H]1O [GLEDITSCHIASIDE A] | 0 | 0 | 62.2 | 0 | 0 | 0 | 0 | 0 | 0
